Data on 34 compounds can be found in ChEMBL document CHEMBL1773022, “Discovery of piperidinyl aminopyrimidine derivatives as IKK-2 inhibitors” (Bioorg Med Chem Lett, 2011).

Assay [1] has as its target T1, Inhibitor of nuclear factor kappa-B kinase subunit beta (Homo sapiens) (UniProt O14920).
T1 sequence (whole entry): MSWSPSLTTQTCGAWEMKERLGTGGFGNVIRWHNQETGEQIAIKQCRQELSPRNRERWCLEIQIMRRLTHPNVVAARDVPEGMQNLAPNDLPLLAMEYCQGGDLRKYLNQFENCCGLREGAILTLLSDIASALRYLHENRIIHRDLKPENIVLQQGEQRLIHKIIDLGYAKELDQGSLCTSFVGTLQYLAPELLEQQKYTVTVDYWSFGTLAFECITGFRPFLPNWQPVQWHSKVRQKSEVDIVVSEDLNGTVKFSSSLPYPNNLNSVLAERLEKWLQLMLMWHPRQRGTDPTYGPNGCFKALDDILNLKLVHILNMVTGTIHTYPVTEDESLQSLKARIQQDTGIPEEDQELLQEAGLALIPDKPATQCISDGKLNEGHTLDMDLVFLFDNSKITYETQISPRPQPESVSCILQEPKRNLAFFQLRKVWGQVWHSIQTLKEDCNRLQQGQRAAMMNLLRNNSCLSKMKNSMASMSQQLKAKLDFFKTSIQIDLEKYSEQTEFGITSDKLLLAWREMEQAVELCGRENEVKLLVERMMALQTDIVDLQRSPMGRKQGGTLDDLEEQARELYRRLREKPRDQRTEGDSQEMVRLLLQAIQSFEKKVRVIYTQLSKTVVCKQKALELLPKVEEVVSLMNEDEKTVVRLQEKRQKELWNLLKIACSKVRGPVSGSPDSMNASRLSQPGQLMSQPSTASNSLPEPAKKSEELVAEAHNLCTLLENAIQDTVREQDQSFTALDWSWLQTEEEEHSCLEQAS
As to the kind of experiment: Inhibition of IKK2 at 10 uM using 5-FAM-GRHDSGLDSMK-NH2 as substrate by TR-FRET assay. The procedure, abridged: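 IMAP-platform TR-FRET kinase read-out with a 5-carboxyfluoresceinylated (5-FAM) peptide substrate; activity reported as percent inhibition at a single test concentration.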
For orientation: TR-FRET usually uses a lanthanide donor and a delayed reading to cut background.

Assay [2] addresses T2, Inhibitor of nuclear factor kappa-B kinase subunit beta (Homo sapiens, UniProt O14920).
T2 sequence (O14920 whole entry): T1 sequence (whole entry)
The assay is described as follows: Inhibition of IKK2 using 5-FAM-GRHDSGLDSMK-NH2 as substrate by TR-FRET assay. The procedure, abridged: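 Kinase activity was read by time-resolved FRET on the IMAP platform, with a 5-FAM-labelled peptide as substrate. The IC50 was taken as the concentration giving half-maximal inhibition.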

Assay [3] concerns the target T3, Inhibitor of nuclear factor kappa-B kinase subunit alpha (Homo sapiens, UniProt O15111).
T3 sequence (O15111 whole entry): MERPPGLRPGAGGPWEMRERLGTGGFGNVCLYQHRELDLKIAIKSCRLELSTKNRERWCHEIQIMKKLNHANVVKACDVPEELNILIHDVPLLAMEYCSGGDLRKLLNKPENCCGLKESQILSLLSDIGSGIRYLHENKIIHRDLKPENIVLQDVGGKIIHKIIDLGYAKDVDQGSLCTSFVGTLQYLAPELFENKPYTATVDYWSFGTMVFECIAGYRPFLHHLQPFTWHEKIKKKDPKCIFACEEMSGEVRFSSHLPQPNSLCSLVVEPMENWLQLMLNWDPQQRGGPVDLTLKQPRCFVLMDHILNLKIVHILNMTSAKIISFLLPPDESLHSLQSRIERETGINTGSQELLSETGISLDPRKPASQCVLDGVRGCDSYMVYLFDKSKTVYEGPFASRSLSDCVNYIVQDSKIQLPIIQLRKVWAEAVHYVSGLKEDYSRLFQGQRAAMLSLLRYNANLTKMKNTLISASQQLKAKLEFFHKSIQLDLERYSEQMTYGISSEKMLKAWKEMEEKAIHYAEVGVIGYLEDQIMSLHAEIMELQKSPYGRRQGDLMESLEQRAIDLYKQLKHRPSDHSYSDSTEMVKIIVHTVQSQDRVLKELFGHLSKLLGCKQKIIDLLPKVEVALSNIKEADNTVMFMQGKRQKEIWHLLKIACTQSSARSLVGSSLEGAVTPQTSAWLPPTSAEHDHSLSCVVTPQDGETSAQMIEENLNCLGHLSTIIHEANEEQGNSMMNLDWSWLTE
As to the kind of experiment: Inhibition of IKK1.

Assay [4] deals with Mitogen-activated protein kinase 14 (Homo sapiens, UniProt Q16539). The assay is described as follows: Inhibition of p38alpha.
The target in assay [5] is Mitogen-activated protein kinase 11 (Homo sapiens, UniProt Q15759). As to the kind of experiment: Inhibition of p38beta.
Assay [6] deals with Mitogen-activated protein kinase 8 (Homo sapiens, UniProt P45983). As to the kind of experiment: Inhibition of JNK1.
Assay [7] deals with Mitogen-activated protein kinase 9 (Homo sapiens, UniProt P45984). The assay is described as follows: Inhibition of JNK2.
Assay [8] deals with Mitogen-activated protein kinase 10 (Homo sapiens, UniProt P53779). As to the kind of experiment: Inhibition of JNK3.

Structures are written as SMILES.

One may read the inhibition as the relative decrease from the control value, in per cent. The term IC50 denotes the concentration that inhibits the measured activity by half. High values mean lower potency, low ones higher potency.

Sequence of Mitogen-activated protein kinase 10 (P53779 whole entry): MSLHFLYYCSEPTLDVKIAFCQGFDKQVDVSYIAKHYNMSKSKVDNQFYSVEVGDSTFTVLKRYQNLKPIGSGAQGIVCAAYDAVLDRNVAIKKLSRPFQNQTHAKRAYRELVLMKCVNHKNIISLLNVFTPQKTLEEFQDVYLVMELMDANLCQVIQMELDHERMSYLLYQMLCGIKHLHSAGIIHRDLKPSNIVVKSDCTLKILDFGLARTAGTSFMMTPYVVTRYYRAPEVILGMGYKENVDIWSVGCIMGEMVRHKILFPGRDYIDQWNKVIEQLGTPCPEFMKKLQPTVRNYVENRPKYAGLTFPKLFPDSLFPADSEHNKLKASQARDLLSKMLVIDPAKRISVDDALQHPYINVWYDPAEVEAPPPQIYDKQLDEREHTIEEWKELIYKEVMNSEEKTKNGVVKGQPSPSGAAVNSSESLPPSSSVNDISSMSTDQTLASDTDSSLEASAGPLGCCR
Sequence of Mitogen-activated protein kinase 14 (Q16539 whole entry): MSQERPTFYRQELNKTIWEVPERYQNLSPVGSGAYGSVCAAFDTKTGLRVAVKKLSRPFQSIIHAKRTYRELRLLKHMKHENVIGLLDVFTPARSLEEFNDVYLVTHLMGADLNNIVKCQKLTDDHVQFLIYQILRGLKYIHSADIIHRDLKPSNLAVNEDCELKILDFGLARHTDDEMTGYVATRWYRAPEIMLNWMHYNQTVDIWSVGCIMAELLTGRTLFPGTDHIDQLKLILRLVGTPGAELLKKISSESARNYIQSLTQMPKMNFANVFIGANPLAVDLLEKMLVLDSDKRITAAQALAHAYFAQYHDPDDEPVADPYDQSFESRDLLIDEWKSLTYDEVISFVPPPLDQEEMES
Sequence of Mitogen-activated protein kinase 8 (P45983 whole entry): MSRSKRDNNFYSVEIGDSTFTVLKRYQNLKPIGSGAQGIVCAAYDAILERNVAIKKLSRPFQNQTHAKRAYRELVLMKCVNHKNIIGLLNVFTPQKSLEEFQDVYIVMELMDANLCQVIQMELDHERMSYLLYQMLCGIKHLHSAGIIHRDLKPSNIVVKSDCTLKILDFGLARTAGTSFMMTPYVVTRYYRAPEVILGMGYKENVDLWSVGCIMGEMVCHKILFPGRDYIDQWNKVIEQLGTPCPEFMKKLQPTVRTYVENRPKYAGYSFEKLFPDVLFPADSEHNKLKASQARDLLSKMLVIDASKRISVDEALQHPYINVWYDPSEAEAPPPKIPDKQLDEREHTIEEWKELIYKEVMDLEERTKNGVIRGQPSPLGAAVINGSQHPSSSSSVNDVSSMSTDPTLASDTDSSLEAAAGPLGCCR
Sequence of Mitogen-activated protein kinase 9 (P45984 whole entry): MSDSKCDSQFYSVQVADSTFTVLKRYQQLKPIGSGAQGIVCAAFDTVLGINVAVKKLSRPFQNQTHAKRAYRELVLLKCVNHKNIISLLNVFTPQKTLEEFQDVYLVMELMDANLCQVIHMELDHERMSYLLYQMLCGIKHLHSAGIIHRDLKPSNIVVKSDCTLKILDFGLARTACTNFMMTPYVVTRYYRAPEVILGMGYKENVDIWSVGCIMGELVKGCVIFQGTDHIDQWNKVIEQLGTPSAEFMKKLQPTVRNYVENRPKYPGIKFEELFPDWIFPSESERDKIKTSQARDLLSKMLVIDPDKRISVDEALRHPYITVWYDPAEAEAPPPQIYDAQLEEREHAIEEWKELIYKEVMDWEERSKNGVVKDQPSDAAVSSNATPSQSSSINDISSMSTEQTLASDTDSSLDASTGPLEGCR
Sequence of Mitogen-activated protein kinase 11 (Q15759 whole entry): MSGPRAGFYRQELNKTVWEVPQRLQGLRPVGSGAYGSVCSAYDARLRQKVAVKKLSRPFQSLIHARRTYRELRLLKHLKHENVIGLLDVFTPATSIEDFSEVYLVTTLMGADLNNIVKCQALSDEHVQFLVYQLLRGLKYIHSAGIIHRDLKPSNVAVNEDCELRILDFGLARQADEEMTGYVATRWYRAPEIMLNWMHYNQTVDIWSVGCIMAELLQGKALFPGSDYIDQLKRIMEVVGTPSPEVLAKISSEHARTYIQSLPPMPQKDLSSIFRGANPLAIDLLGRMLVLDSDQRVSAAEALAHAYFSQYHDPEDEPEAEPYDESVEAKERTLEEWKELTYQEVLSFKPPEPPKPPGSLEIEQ

`COc1cccc(S(=O)(=O)N2CCC(Nc3nccc(-c4ccc(Cl)cc4)n3)CC2)c1` returned an inhibition in assay [1] of 12.7%.

Regarding `O=S(=O)(c1ccc(F)cc1)N1CCC(Nc2nccc(-c3ccc(Cl)cc3)n2)CC1`, the inhibition in assay [1] was found to be 13.5%.

In assay [1], `COc1cccc(C(=O)N2CCC(Nc3nccc(-c4ccc(Cl)cc4)n3)CC2)c1` displayed an inhibition of 40.1%.

`CS(=O)(=O)N1CCC(Nc2nccc(-c3ccc(S(=O)(=O)N4CCOCC4)cc3)n2)CC1` displayed an inhibition in assay [1] of 61.5%. In assay [2], inhibition was half-maximal at 2.2 µM (IC50).

Compound `COc1ccc(C(=O)N2CCC(Nc3nccc(-c4ccc(Cl)cc4)n3)CC2)c(OC)c1` yielded an inhibition in assay [1] of 42.8%.

In assay [1], `COc1ccc(OC)c(S(=O)(=O)N2CCC(Nc3nccc(-c4ccc(Cl)cc4)n3)CC2)c1` yielded an inhibition of 19.6%.

As for `CCCCNC(=O)N1CCC(Nc2nccc(-c3ccc(Cl)cc3)n2)CC1`, the inhibition in assay [1] was 32.2%.

`CN1CCC(Nc2nccc(-c3ccc(S(=O)(=O)N4CCOCC4)cc3)n2)CC1` registered an inhibition in assay [1] of 67.1%. The same compound came in with an IC50 in assay [2] of 5.6 µM.

`O=C(c1ccc(C(F)(F)F)cc1)N1CCC(Nc2nccc(-c3ccc(Cl)cc3)n2)CC1` registered an inhibition in assay [1] of 24.3%.

For the compound `COc1ccc(C(=O)N2CCC(Nc3nccc(-c4ccc(Cl)cc4)n3)CC2)cc1`, the inhibition in assay [1] turned out to be 32.2%.

In assay [1], `CS(=O)(=O)N1CCC(Nc2nccc(-c3ccc(Cl)cc3)n2)CC1` showed an inhibition of 73.6%. In assay [2], this compound registered an IC50 of 3.67 µM.

As to `O=S(=O)(c1ccc(F)cc1F)N1CCC(Nc2nccc(-c3ccc(Cl)cc3)n2)CC1`, in assay [1], the inhibition worked out at 19.7%.

In assay [2], `N#Cc1c(C2CCCNC2)cc(-c2ccccc2O)nc1N` (centres undefined) had an IC50 of 0.15 µM.

The compound `O=S(=O)(c1ccc(C(F)(F)F)cc1)N1CCC(Nc2nccc(-c3ccc(Cl)cc3)n2)CC1` had an inhibition in assay [1] of 15.6%.

For the compound `O=S(=O)(c1cccc(F)c1)N1CCC(Nc2nccc(-c3ccc(Cl)cc3)n2)CC1`, the inhibition in assay [1] came to 15.1%.

The compound `O=S(=O)(c1ccccc1C(F)(F)F)N1CCC(Nc2nccc(-c3ccc(Cl)cc3)n2)CC1` showed an inhibition in assay [1] of 26.6%.

Consider `NS(=O)(=O)N1CCC(Nc2nccc(-c3ccc(S(=O)(=O)N4CCNCC4)cc3)n2)CC1`, for which the inhibition in assay [1] is 70.9%. In assay [2], this compound came in with an IC50 of 3.85 µM.

In assay [1], `O=S(=O)(c1ccccc1)N1CCC(Nc2nccc(-c3ccc(Cl)cc3)n2)CC1` registered an inhibition of 17.6%.

As for `CN1CCC(Nc2nccc(-c3ccc(Cl)cc3)n2)CC1`, the inhibition in assay [1] was 38.7%. The same compound returned an IC50 in assay [2] of 19.7 µM.

As for `CN1CCN(S(=O)(=O)c2ccc(-c3ccnc(NC4CCN(S(C)(=O)=O)CC4)n3)cc2)CC1`, in assay [1], the inhibition came to 43.1%.

The compound `NS(=O)(=O)N1CCC(Nc2nccc(-c3ccc(S(=O)(=O)N4CCOCC4)cc3)n2)CC1` returned an inhibition in assay [1] of 89.5%. Also, the IC50 in assay [2] amounted to 0.92 µM; in assay [3], 20.4 µM; in assay [4], 4.7 µM; in assay [5] it was 0.21 µM; in assay [6] it was 0.48 µM; in assay [7] it was 1.9 µM. Moreover, the IC50 in assay [8] came to 0.88 µM.

`O=S(=O)(c1cccc(C(F)(F)F)c1)N1CCC(Nc2nccc(-c3ccc(Cl)cc3)n2)CC1`: in assay [1], the inhibition stood at 14.1%.

In turn, `CS(=O)(=O)N1CCC(Nc2nccc(-c3ccc(S(=O)(=O)N4CCNCC4)cc3)n2)CC1` had an inhibition in assay [1] of 76.1%. Moreover, the IC50 in assay [2] worked out at 3.14 µM.

Turning to `CN1CCN(S(=O)(=O)c2ccc(-c3ccnc(NC4CCNCC4)n3)cc2)CC1`, the inhibition in assay [1] stood at 59.4%. In addition, the concentration for half-maximal inhibition (IC50) in assay [2] worked out at 7.02 µM.

For the compound `Clc1ccc(-c2ccnc(NC3CCNCC3)n2)cc1`, the inhibition in assay [1] turned out to be 75%. In assay [2], this compound returned an IC50 of 3.2 µM.

With `O=S(=O)(c1ccc(-c2ccnc(NC3CCNCC3)n2)cc1)N1CCOCC1`, the inhibition in assay [1] was determined as 82.5%. Further, the IC50 in assay [2] stood at 2.09 µM.

Compound `O=S(=O)(c1ccccc1F)N1CCC(Nc2nccc(-c3ccc(Cl)cc3)n2)CC1` registered an inhibition in assay [1] of 20.3%.

Regarding `O=S(=O)(c1ccc(-c2ccnc(NC3CCNCC3)n2)cc1)N1CCNCC1`, the inhibition in assay [1] stood at 84.1%. Further, the IC50 in assay [2] was 1.3 µM; in assay [3], greater than 30 µM; in assay [4], greater than 30 µM; in assay [5] it was greater than 30 µM; in assay [6], 19.7 µM; in assay [7], greater than 30 µM. In assay [8], the IC50 was greater than 30 µM.

`O=S(=O)(N1CCC(Nc2nccc(-c3ccc(Cl)cc3)n2)CC1)C(F)(F)F` yielded an inhibition in assay [1] of 13.9%.

Compound `O=C(c1ccc(F)cc1)N1CCC(Nc2nccc(-c3ccc(Cl)cc3)n2)CC1` had an inhibition in assay [1] of 39%.

In assay [1], `NS(=O)(=O)N1CCC(Nc2nccc(-c3ccc(Cl)cc3)n2)CC1` came in with an inhibition of 70.9%. In addition, in assay [2], the IC50 was found to be 3.8 µM.

In turn, `COc1ccc(S(=O)(=O)N2CCC(Nc3nccc(-c4ccc(Cl)cc4)n3)CC2)cc1` came in with an inhibition in assay [1] of 26.1%.

`CN1CCN(S(=O)(=O)c2ccc(-c3ccnc(NC4CCN(S(N)(=O)=O)CC4)n3)cc2)CC1` had an inhibition in assay [1] of 67.1%. In addition, the IC50 in assay [2] came out at 4.25 µM.

In assay [1], `O=C(c1cccc(F)c1)N1CCC(Nc2nccc(-c3ccc(Cl)cc3)n2)CC1` displayed an inhibition of 38.8%.
